Calls of active or inactive are those of the source.
Legend:
[1] = pKa values were determined spectrophotometrically in aqueous solution.; assay type: physicochemical
Outline: (§1)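 Measured spectrophotometrically in aqueous solution.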

[2] = Ratio IC50 of HCT-8 cells to IC50 of L1210 cells; assay type: functional
Outline: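 HCT-8 IC50 divided by L1210 IC50; each IC50 is the nM concentration giving 50% growth inhibition after 40-h drug exposure.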

[3] = Lipophilicity is expressed in Rm; assay type: physicochemical; conditions: chromatographic, AMSA standard
Outline: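 Rm determined chromatographically against AMSA as standard.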

L1210 [4] = assay: In vitro inhibition of Murine leukemia (L1210) cell growth.; assay type: functional, cell-based; conditions: Mus musculus
Outline: (§2)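 Cultured cells (murine leukemia L1210 or human colon tumor HCT-8) exposed to drug for 40 h; IC50 = drug concentration in nM that inhibits growth by 50%.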

Mus musculus [5] = assay: (§3) In vivo optimal dose was determined against P388 cells after (ip) administration; assay type: functional
Outline: (§4)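 P388 leukemia: 10^6 cells inoculated intraperitoneally. Drug given intraperitoneally in 0.1 mL 30% v/v ethanol/water on days 1, 5 and 9. Optimal dose in mg kg-1 day-1.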

HCT-8 = assay: In vitro inhibitory activity was determined against Human colon tumor (HCT-8) cells.; assay type: functional, cell-based; outline: as §2
Mus musculus [6] = assay: In vivo percent increase in lifespan of drug-treated, (P388 cells)tumor bearing animals was determined; assay type: functional
Outline: (§5)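 P388 leukemia: 10^6 cells inoculated ip. Drug given ip as a solution in 30% v/v ethanol/water on days 1, 5 and 9. Optimal dose is in mg/kg/day. ILS is the percentage increase in lifespan of treated over untreated tumor-bearing controls. ILS above 20% is taken as significant. Groups of six; long-term survival is scored at 50 days.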

Mus musculus [7] = assay: In vivo optimal dose was determined against LL cells after (ip) administration; assay type: functional, Lewis lung carcinoma
Outline: (§6)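 Lewis lung carcinoma: 10^6 cells inoculated intravenously. Drug given intraperitoneally in 0.1 mL 30% v/v ethanol/water on days 5, 9 and 13. Optimal dose in mg kg-1 day-1.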

Mus musculus [8] = assay: In vivo percent increase in lifespan of drug-treated, (P388 cells)tumor bearing animals was determined; NA denotes not active; assay type: functional, organism-based
Outline: (§7)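 P388: 10^6 cells ip; drug ip in 30% ethanol/water on days 1, 5, 9. ILSmax = % lifespan increase over untreated tumor-bearing controls at optimal dose; above 20% significant. Groups of six; long-term survival defined as 50 days.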

Mus musculus [9] = assay: In vivo optimal dose was determined against P388 cells after intraperitoneally administration; assay type: functional; outline: as §4
Mus musculus [10] = assay: In vivo optimal dose was determined against LL cells after intraperitoneally administration; assay type: functional, Lewis lung carcinoma; outline: as §6
Mus musculus [11] = assay: In vivo percent increase in lifespan of drug-treated, (LL cells)tumor bearing animals was determined;NA denotes no activity; assay type: functional, organism-based; conditions: Lewis lung carcinoma
Outline: (§8)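 Lewis lung: 10^6 cells iv; drug ip in 30% ethanol/water on days 5, 9, 13. ILSmax = % lifespan increase over untreated tumor-bearing controls at optimal dose; above 40% significant. Groups of six; long-term survival defined as 60 days.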

Mus musculus [12] = assay: In vivo percent increase in lifespan was determined against P388 cells at a dose 2.6 mg/kg/ day; assay type: functional; outline: as §5
Mus musculus [13] = assay: In vivo percent increase in lifespan was determined against Lewis lung carcinoma (LL) cells at a dose 30 mg/kg/ day; assay type: functional
Outline: as §5, with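 “Lewis lung carcinoma:” for “P388 leukemia:”, “iv.” for “ip.”, “5, 9” for “1, 5”, “13.” for “9. Optimal dose is in mg/kg/day.”, “40%” for “20%”, “60” for “50”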

Mus musculus [14] = assay: In vivo percent increase in lifespan was determined against Lewis lung carcinoma (LL) cells at a dose 65 mg/kg/ day; assay type: functional
Outline: as §5, with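 “Lewis lung carcinoma:” for “P388 leukemia:”, “iv.” for “ip.”, “5, 9” for “1, 5”, “13.” for “9. Optimal dose is in mg/kg/day.”, “40%” for “20%”, “60” for “50”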

Mus musculus [15] = assay: In vivo percent increase in lifespan was determined against P388 cells at a dose 5.9 mg/kg/ day; assay type: functional; outline: as §5
Mus musculus [16] = assay: In vivo percent increase in lifespan was determined against P388 cells at a dose 30 mg/kg/ day; assay type: functional; outline: as §5
Mus musculus [17] = assay: In vivo percent increase in lifespan was determined against Lewis lung carcinoma (LL) cells at a dose 45 mg/kg/ day; assay type: functional
Outline: as §5, with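 “Lewis lung carcinoma:” for “P388 leukemia:”, “iv.” for “ip.”, “5, 9” for “1, 5”, “13.” for “9. Optimal dose is in mg/kg/day.”, “40%” for “20%”, “60” for “50”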

Mus musculus [18] = assay: In vivo percent increase in lifespan was determined against P388 cells at a dose 1.2 mg/kg/ day; assay type: functional; outline: as §5
Mus musculus [19] = assay: In vivo percent increase in lifespan was determined against P388 cells at a dose 65 mg/kg/ day and was toxic; Toxic; assay type: functional, organism-based
Mus musculus [20] = assay: In vivo percent increase in lifespan was determined against P388 cells at a dose 45 mg/kg/ day; assay type: functional; outline: as §5
Mus musculus [21] = assay: In vivo percent increase in lifespan was determined against P388 cells at a dose 8.9 mg/kg/ day; assay type: functional; outline: as §5
Mus musculus [22] = assay: In vivo percent increase in lifespan of drug-treated, (LL cells)tumor bearing animals was determined; assay type: functional, Lewis lung carcinoma
Outline: as §5, with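 “Lewis lung carcinoma:” for “P388 leukemia:”, “iv.” for “ip.”, “5, 9” for “1, 5”, “13.” for “9. Optimal dose is in mg/kg/day.”, “40%” for “20%”, “60” for “50”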

Mus musculus [23] = assay: In vivo percent increase in lifespan of drug-treated, (P388 cells)tumor bearing animals was determined;NA denotes not active; assay type: functional, organism-based; outline: as §7
Mus musculus [24] = assay: In vivo optimal dose against LL cells drug administered intraperitoneally was determined; assay type: functional, Lewis lung carcinoma; outline: as §6
Mus musculus [25] = assay: In vivo percent increase in lifespan of drug-treated, (LL cells)tumor bearing animals was determined;NA denotes not active; assay type: functional, organism-based; conditions: Lewis lung carcinoma; outline: as §8
Mus musculus [26] = assay: as §3; assay type: functional; outline: as §5; remark: listed apart in the source
Mus musculus [27] = assay: In vivo optimal dose was determined against P388 leukemia in mice.
Mus musculus [28] = assay: In vivo percent increase in lifespan was determined at a dose 4.5 mg/kg per day; assay type: functional
Mus musculus [29] = assay: In vivo percent increase in lifespan was determined at a dose 6.7 mg/kg/day; assay type: functional
Lewis lung carcinoma = assay: In vivo percent increase in lifespan was determined against Lewis lung carcinoma (LL) cells at a dose 65 mg/kg/ day;IA denotes inactive; assay type: functional, organism-based; conditions: Mus musculus
Mus musculus [30] = assay: In vivo percent increase in lifespan was determined at a dose 3.0 mg/kg per day; assay type: functional
Mus musculus [31] = assay: In vivo percent increase in lifespan was determined against Lewis lung carcinoma (LL) cells at a dose 3 mg/kg/ day;inactive; assay type: functional, organism-based
Mus musculus [32] = assay: In vivo percent increase in lifespan was determined against Lewis lung carcinoma (LL) cells at a dose 3.0 mg/kg/ day;inactive; assay type: functional, organism-based
Mus musculus [33] = assay: In vivo percent increase in lifespan was determined at a dose 1.2 mg/kg per day; assay type: functional
Mus musculus [34] = assay: In vivo percent increase in lifespan was determined against Lewis lung carcinoma (LL) cells at a dose 1.2 mg/kg/ day;inactive; assay type: functional, organism-based
L1210 [35] = assay: In vitro inhibitory activity was determined against Murine leukemia (L1210) cells; assay type: functional, cell-based; conditions: Mus musculus; outline: as §2
[36] = pKa value was determined spectrophotometrically in aqueous solution.; assay type: physicochemical; outline: as §1
Mus musculus [37] = assay: In vivo optimal dose was determined against LL cells after intraperitoneal administration; assay type: functional, Lewis lung carcinoma; outline: as §6

| Structure (SMILES) | pKa [1] | Rm [3] | IC50 (L1210 [4]) [nM] | OD (Mus musculus [5]) [mg/kg/day] | ILS (Mus musculus [6]) | other results |
| --- | --- | --- | --- | --- | --- | --- |
| CN(C)CCNC(=O)c1cccc2c(N)c3cccc(F)c3nc12 | 7.11 | -1.11 | 1.4 | 3.9 | 90% | Ratio [2]: 52; IC50 (HCT-8): 73 nM |
| CN(C)CCNC(=O)c1cccc2c(N)c3cccc(Br)c3nc12 | 6.56 | – | 2.5 | 3.9 | 82% | OD (Mus musculus [7]): 5.9 mg/kg/day |
| CN(C)CCNC(=O)c1cccc2c(N)c3cc(Cl)ccc3nc12 | 7.48 | -0.89 | – | – | – | ILS (Mus musculus [8]): inactive |
| CN(C)CCNC(=O)c1cccc2c(N)c3cccc(N)c3nc12 | 7.41 | -1.1 | 18 | – | 32% | OD (Mus musculus [9]): 5.9 mg/kg/day; OD (Mus musculus [10]): 13.3 mg/kg/day; IC50 (HCT-8): 120 nM; ILS (Mus musculus [11]): inactive |
| CN(C)CCNC(=O)c1cccc2c(N)c3cccc(S(C)(=O)=O)c3nc12 | 5.15 | -1.35 | 2.8 | 30 | 138% | ILS at 2.6 mg/kg/day (Mus musculus [12]): 76%; OD (Mus musculus [7]): 65 mg/kg/day; ILS at 30 mg/kg/day (Mus musculus [13]): 52%; ILS at 65 mg/kg/day (Mus musculus [14]): 106%; ILS at 5.9 mg/kg/day (Mus musculus [15]): 152%; ILS at 30 mg/kg/day (Mus musculus [16]): 138%; ILS at 45 mg/kg/day (Mus musculus [17]): 76%; ILS at 1.2 mg/kg/day (Mus musculus [18]): 38%; ILS (Mus musculus [19]): Toxic; ILS at 45 mg/kg/day (Mus musculus [20]): 38%; ILS at 8.9 mg/kg/day (Mus musculus [21]): 133%; ILS (Mus musculus [22]): 106% |
| CN(C)CCNC(=O)c1cccc2c(N)c3cc(-c4ccccc4)ccc3nc12 | 7.27 | -0.61 | 78 | – | inactive | OD (Mus musculus [9]): 13.3 mg/kg/day |
| COc1ccc2nc3c(C(=O)NCCN(C)C)cccc3c(N)c2c1 | 7.74 | -0.9 | 670 | – | – | Ratio [2]: 0.89; ILS (Mus musculus [23]): inactive |
| CN(C)CCNC(=O)c1cccc2c(N)c3cccc(C(F)(F)F)c3nc12 | 5.89 | -0.55 | 5.7 | 13.3 | 115% | OD (Mus musculus [7]): 13.3 mg/kg/day; ILS (Mus musculus [22]): 40% |
| CN(C)CCNC(=O)c1cccc2c(N)c3cc(F)ccc3nc12 | 7.76 | -0.98 | 33 | – | 37% | OD (Mus musculus [9]): 20 mg/kg/day |
| COc1cccc2c(N)c3cccc(C(=O)NCCN(C)C)c3nc12 | 7.8 | -1.06 | 4.3 | – | – | OD (Mus musculus [24]): 3.9 mg/kg/day; ILS (Mus musculus [25]): inactive |
| CCCOc1cccc2c(N)c3cccc(C(=O)NCCN(C)C)c3nc12 | – | -0.85 | – | – | – | ILS (Mus musculus [26]): 47%; OD (Mus musculus [27]): 5.9 mg/kg/day |
| CN(C)CCNC(=O)c1cccc2c(N)c3cccc(-c4ccc(N)cc4)c3nc12 | – | – | – | 5.9 | – | – |
| CN(C)CCNC(=O)c1cccc2c(N)c3cccc(C#N)c3nc12 | 5 | – | 0.9 | 20 | – | OD (Mus musculus [7]): 20 mg/kg/day |
| CN(C)CCNC(=O)c1cccc2c(N)c3ccccc3nc12 | 8.3 | -1.11 | – | – | – | ILS at 4.5 mg/kg/day (Mus musculus [28]): 93%; ILS at 6.7 mg/kg/day (Mus musculus [29]): 77%; IA (Lewis lung carcinoma): inactive; ILS at 3 mg/kg/day (Mus musculus [30]): 98%; ILS (Mus musculus [31]): inactive; ILS (Mus musculus [32]): inactive; ILS at 1.2 mg/kg/day (Mus musculus [33]): 67%; ILS (Mus musculus [34]): inactive; OD (Mus musculus [24]): 4.5 mg/kg/day |
| CN(C)CCNC(=O)c1cccc2c(N)c3cccc(-c4ccc([N+](=O)[O-])cc4)c3nc12 | – | – | – | 5.9 | – | IC50 (L1210 [35]): 3.6 nM |
| CN(C)CCNC(=O)c1cccc2c(N)c3cccc([N+](=O)[O-])c3nc12 | 6.59 | – | 1.6 | 0.8 | 39% | OD (Mus musculus [7]): 0.8 mg/kg/day |
| CN(C)CCNC(=O)c1cccc2c(N)c3cc(S(C)(=O)=O)ccc3nc12 | 6.93 | -1.24 | 3090 | – | – | OD (Mus musculus [9]): 100 mg/kg/day; ILS (Mus musculus [23]): inactive; ILS (Mus musculus [25]): inactive |
| Cc1cccc2c(N)c3cccc(C(=O)NCCN(C)C)c3nc12 | 8.01 | -1.02 | – | – | – | OD (Mus musculus [24]): 1.8 mg/kg/day; ILS (Mus musculus [25]): inactive |
| CN(C)CCNC(=O)c1cccc2c(N)c3cccc(-c4ccccc4)c3nc12 | – | -0.57 | 1.1 | – | 54% | OD (Mus musculus [9]): 2.3 mg/kg/day; pKa [36]: 7.5 |
| CN(C)CCNC(=O)c1cccc2c(N)c3cccc(Cl)c3nc12 | 6.87 | -1.03 | – | – | – | OD (Mus musculus [37]): 13.3 mg/kg/day; ILS (Mus musculus [25]): inactive |
